Values joined by “and” are separate entries in the source; they are usually repeats but may differ in a detail not shown here. Identical values can stand only once.
Assays:
[1] = used for total active concentration; cited from earlier work
BTK [2] = conditions: cited from earlier work
[3] = humans, cited from earlier work
[4] = Population pharmacokinetic; format: in vivo, human; conditions: for geometric mean AUC24h,ss higher in Chinese patients than in White patients / geometric mean C max,ss higher in Chinese patients than in White patients: 100 mg BID, empirical Bayes estimates, Chinese n = 105, White n = 512
Method in brief: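 Pooled plasma acalabrutinib/ACP-5862 data from 14 trials, with China study intensive and sparse schedules, were fitted to the existing model. Parent: two-compartment, five transit compartments. Metabolite: two-compartment, formation fixed at 0.4 CL/F. BOV was on MTT and F1; BSV on clearances and volumes. Race (East Asian vs non-East Asian), PPI, ECOG and health status were tested as proportional shifts. Estimation used NONMEM SAEM/IMP, with BLQ handled by M3.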

R/R CLL/SLL = test: Exposure-efficacy; format: in vivo, human; conditions: for relationship between exposures and efficacy endpoints (BOR and SPD): Chinese patients with R/R CLL/SLL (n = 60), 100 mg BID
Method in brief: (§1)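 Chinese pivotal phase 1/2 study (MCL n = 34; CLL n = 60). Per-patient acalabrutinib, ACP-5862 and total active moiety AUC_24h,ss and C_max,ss were taken from pop-PK post hoc estimates. Total active moiety was adjusted for BTK potency and protein binding. Best overall response was assessed by an independent review committee: CR/PR/SD/PD for MCL, PR/PRL/SD for CLL/SLL. SPD change from baseline was also scored. Analysis was graphical plus logistic regression.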

R/R MCL = test: Exposure-efficacy; format: in vivo, human; conditions: for relationship between exposures and efficacy endpoints (BOR and SPD): Chinese patients with R/R MCL (n = 34), 100 mg BID
Method in brief: as §1

[5] = system: breast cancer‐resistance protein (BCRP); conditions: cited from earlier work
[6] = cited from earlier work
BTK [7] = conditions: 100 mg BID, clinical pharmacodynamic data; cited from earlier work
CYP3A enzymes = conditions: cited from earlier work
[8] = radio-labelled dose, humans; cited from earlier work
[9] = at a 400 mg daily dose; cited from earlier work
Exposure-safety = format: in vivo, human
Method in brief: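 Pooled seven studies (six global plus China; n = 476). Endpoints were incidence of grade ≥2 AEs, grade ≥3 AEs, and grade ≥2 AEs of clinical interest occurring in ≥5% of patients (MedDRA v21.1). Post hoc pop-PK steady-state exposures (acalabrutinib AUC_24h,ss primary) were related to AE incidence by graphical plots and logistic regression with 95% CI. Analysis was run for the global and Chinese populations.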

[10] = format: in vivo, human; conditions: noncompartmental analysis, patients with intensive PK sampling
[11] = cited from earlier work; remark: listed apart in the source
[12] = Chinese R/R CLL/SLL, n = 60, 100 mg BID
[13] = Chinese R/R MCL, n = 34, 100 mg BID

CC#CC(=O)NCCCC(=O)c1nc(-c2ccc(C(=O)Nc3ccccn3)cc2)c2c(N)nccn12 [ACP‐5862]
free fraction (fu) [1]: 0.013
potency for BTK inhibition compared with acalabrutinib (BTK [2]): approximately 0.5 fold
mean terminal half‐life [3]: 6.6 h
geometric mean AUC24h,ss higher in Chinese patients than in White patients [4]: 28%
geometric mean C max,ss higher in Chinese patients than in White patients [4]: 28%
CLM/F, apparent clearance of metabolite, estimate (RSE %) ([4]; final model fixed effect): 21.5 (0.6) L/h
QM/F, apparent intercompartmental clearance for metabolite, estimate (RSE %) ([4]; final model fixed effect): 21.1 (2.9) L/h
VcM/F, apparent volume of the central compartment for metabolite, estimate (RSE %) ([4]; final model fixed effect): 24.3 (1.7) L
VpM/F, apparent volume of the peripheral compartment for metabolite, estimate (RSE %) ([4]; final model fixed effect): 90.9 (1.3) L
BSV CLM/F, estimate (RSE %) ([4]; random effect): 13.2 (18.7) L/h
BSV QM/F, estimate (RSE %) ([4]; random effect): 62.4 (13.8) L/h
BSV VcM/F, estimate (RSE %) ([4]; random effect): 37.4 (13.7) L
BSV VpM/F, estimate (RSE %) ([4]; random effect): 29.3 (18.8) L
relationship between exposures and efficacy endpoints (BOR and SPD) (R/R CLL/SLL): flat relationships
relationship between exposures and efficacy endpoints (BOR and SPD) (R/R MCL): flat relationships

CC#CC(=O)N1CCC[C@H]1c1nc(-c2ccc(C(=O)Nc3ccccn3)cc2)c2c(N)nccn12 [acalabrutinib]
BCRP substrate status [5]: substrate
solubility, pH dependence [6]: solubility decreasing with increasing pH
BTK occupancy over 24 h (BTK [7]): maximal
metabolism by CYP3A enzymes into ACP‐5862 (CYP3A enzymes): predominantly metabolized
dose excreted as unchanged acalabrutinib in urine and faeces [8]: less than 2%
dose recovered in the faeces [8]: 84%
dose recovered in the urine [8]: 12%
maximum tolerated dose [9]: not observed
relationship of acalabrutinib AUC24h,ss with grade ≥2 or ≥3 adverse events (Exposure-safety; both Chinese patients and the overall population, 100–400 mg daily doses): flat relationship
relationship between acalabrutinib AUC24h,ss and grade ≥3 AEs (Exposure-safety; overall population, 100 mg BID): flat relationship
relationship between acalabrutinib AUC24h,ss and grade ≥2 and grade ≥3 AEs (Exposure-safety; overall population, logistic regression, daily doses 100 to 400 mg): no statistically significant relationship
median time to peak plasma concentration (T max) ([3]; after oral administration): 0.75 h
absolute bioavailability [3]: 25%
mean steady‐state volume of distribution (Vss) [3]: approximately 34 L
mean terminal half‐life [3]: 1.4 h
geometric mean AUC24h,ss higher in Chinese patients than in White patients [4]: 28%
geometric mean C max,ss higher in Chinese patients than in White patients [4]: 28%
CL/F higher in healthy participants than in patients with B‐cell malignancies ([4]; covariate analysis): 64.5%
Vp/F lower in healthy participants than in patients with B‐cell malignancies ([4]; covariate analysis): 42.4%
decrease in CL/F, ECOG performance status ≥2 compared with ECOG ≤1 ([4]; covariate analysis): 12.8%
reduction of F1 by PPIs ([4]; covariate analysis): 30.7%
CL/F, apparent clearance of parent drug, estimate (RSE %) ([4]; final model fixed effect): 130.3 (0.4) L/h
Ka, first‐order absorption rate constant, estimate (RSE %) ([4]; final model fixed effect): 1.4 (6.6) h^−1
MTT, mean transit time, estimate (RSE %) ([4]; final model fixed effect): 0.4 (5) h
Q/F, apparent intercompartmental clearance for parent drug, estimate (RSE %) ([4]; final model fixed effect): 19.5 (1.3) L/h
Vc/F, apparent volume of the central compartment for parent drug, estimate (RSE %) ([4]; final model fixed effect): 28.8 (4.5) L
Vp/F, apparent volume of the peripheral compartment for parent drug, estimate (RSE %) ([4]; final model fixed effect): 105.6 (0.7) L
F higher in East Asian compared with non‐East Asian individuals ([4]; race covariate): 23% and ~ 23%
Vp/F lower in East Asian compared with non‐East Asian individuals ([4]; race covariate): 38%
BOV F1, between‐occasion variability, estimate (RSE %) ([4]; random effect): 52.9 (1.7)
BOV MTT, between‐occasion variability, estimate (RSE %) ([4]; random effect): 125 (2.2) h
BSV CL/F, between‐subject variability, estimate (RSE %) ([4]; random effect): 23.2 (5.6) L/h
BSV Vc/F, estimate (RSE %) ([4]; random effect): 306 (6.3) L
BSV Vp/F, estimate (RSE %) ([4]; random effect): 35.9 (6.9) L
CL/F_ECOG2+, covariate effect of ECOG on CL/F, estimate (RSE %) ([4]; relative change (1 + estimate)): −0.128 (43.9)
CL/F_HEALTHGP, covariate effect of healthy individuals on CL/F, estimate (RSE %) ([4]; relative change (1 + estimate)): 0.645 (17.1)
Vp/F_HEALTHGP, covariate effect of healthy individuals on Vp/F, estimate (RSE %) ([4]; relative change (1 + estimate)): −0.424 (5.9)
best overall response PR, number of patients (R/R CLL/SLL; [12]): 50
best overall response PRL, number of patients (R/R CLL/SLL; [12]): 2
best overall response SD, number of patients (R/R CLL/SLL; [12]): 6
relationship between exposures and efficacy endpoints (BOR and SPD) (R/R CLL/SLL): flat relationships
AUC higher in Chinese participants than in White patients [10]: 48%
incidence of atrial fibrillation and haemorrhage compared with ibrutinib [11]: lower incidence
best overall response CR, number of patients (R/R MCL; [13]): 12
best overall response PD, number of patients (R/R MCL; [13]): 4
best overall response PR, number of patients (R/R MCL; [13]): 16
best overall response SD, number of patients (R/R MCL; [13]): 1
relationship between exposures and efficacy endpoints (BOR and SPD) (R/R MCL): flat relationships
